{
  "source": "ChEMBL document CHEMBL4706684",
  "about": "“Discovering High Potent Hsp90 Inhibitors as Antinasopharyngeal Carcinoma Agents through Fragment Assembling Approach” (J Med Chem, 2021)",
  "key": {"[1]": {"target": "T1, Heat shock protein HSP 90-alpha (Homo sapiens, UniProt P07900)", "test": "Inhibition of HSP90-alpha in human CNE-2 cells assessed as reduction in PKB protein levels at 70 nM incubated for 24 hrs in presence of HSP90-alpha siRNA by immunoblot analysis", "format": "cell-based", "procedure,_shortened": "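CNE2 cells were transiently transfected with Hsp90 siRNA (siHsp90-1 or siHsp90-2) at 150 nM final using Lipofectamine 2000. They were then incubated with inhibitor for 24 h and immunoblotted: RIPA lysis, 8–12% SDS-PAGE, PVDF, overnight primary antibodies, HRP secondaries, chemiluminescence, actin as loading control.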"}, "[2]": {"tested_on": "CNE-2", "test": "Induction of apoptosis in human CNE-2 cells assessed as early apoptosis cells level at 70 nM incubated for 12 hrs by Annexin-V/FITC staining based FACS analysis (reference value: 3.1%)", "format": "cell-based", "settings": "cne-2, 12 h, 0.07 µM"}, "[3]": {"tested_on": "CNE-2", "test": "Induction of apoptosis in human CNE-2 cells overexpressing HSP90 assessed as early apoptosis cells level at 70 nM incubated for 12 hrs by Annexin-V/FITC staining based FACS analysis (reference value: 3.1%)", "format": "cell-based", "settings": "cne-2, 12 h, 0.07 µM"}, "[4]": {"tested_on": "CNE-2", "test": "Induction of apoptosis in human CNE-2 cells assessed as viable cells level at 20 nM incubated for 12 hrs by Annexin-V/FITC staining based FACS analysis (reference value: 96.7%)", "format": "cell-based", "settings": "read-out: Activity", "procedure,_shortened": "(§1)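 CNE2 cells (RPMI 1640 with 10% FBS) were seeded at 5 × 10⁴ cells per well. After 24 h they were treated with compound in 0.05% DMSO for 12 h. Cells were then washed twice with PBS, pelleted, and stained in binding buffer with Annexin V-FITC and PI for flow cytometry.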"}, "[5]": {"tested_on": "CNE-2", "test": "Induction of apoptosis in human CNE-2 cells overexpressing HSP90 assessed as necrosis cells level at 70 nM incubated for 12 hrs by Annexin-V/FITC staining based FACS analysis (reference value: 1.49%)", "format": "cell-based", "settings": "cne-2, 12 h, 0.07 µM"}, "[6]": {"tested_on": "CNE-2", "test": "Induction of apoptosis in human CNE-2 cells assessed as viable cells level at 200 nM incubated for 12 hrs by Annexin-V/FITC staining based FACS analysis (reference value: 96.7%)", "format": "cell-based", "settings": "read-out: Activity", "procedure,_shortened": "as §1"}, "[7]": {"tested_on": "CNE-2", "test": "Induction of apoptosis in human CNE-2 cells assessed as viable cells level at 50 nM incubated for 12 hrs by Annexin-V/FITC staining based FACS analysis (reference value: 96.7%)", "format": "cell-based", "settings": "read-out: Activity", "procedure,_shortened": "as §1"}, "[8]": {"tested_on": "L02", "test": "Toxicity in human L02 cells assessed as induction of apoptosis at 62.5 to 1000 nM incubated for 12 hrs by Annexin-V/FITC staining based FACS analysis", "format": "cell-based", "settings": "l02, 12 h, 1 µM, dose 62.5-1000 nM"}, "[9]": {"target": "Heat shock protein HSP 90-beta (Homo sapiens, UniProt P08238)", "sequence (P08238 whole entry)": "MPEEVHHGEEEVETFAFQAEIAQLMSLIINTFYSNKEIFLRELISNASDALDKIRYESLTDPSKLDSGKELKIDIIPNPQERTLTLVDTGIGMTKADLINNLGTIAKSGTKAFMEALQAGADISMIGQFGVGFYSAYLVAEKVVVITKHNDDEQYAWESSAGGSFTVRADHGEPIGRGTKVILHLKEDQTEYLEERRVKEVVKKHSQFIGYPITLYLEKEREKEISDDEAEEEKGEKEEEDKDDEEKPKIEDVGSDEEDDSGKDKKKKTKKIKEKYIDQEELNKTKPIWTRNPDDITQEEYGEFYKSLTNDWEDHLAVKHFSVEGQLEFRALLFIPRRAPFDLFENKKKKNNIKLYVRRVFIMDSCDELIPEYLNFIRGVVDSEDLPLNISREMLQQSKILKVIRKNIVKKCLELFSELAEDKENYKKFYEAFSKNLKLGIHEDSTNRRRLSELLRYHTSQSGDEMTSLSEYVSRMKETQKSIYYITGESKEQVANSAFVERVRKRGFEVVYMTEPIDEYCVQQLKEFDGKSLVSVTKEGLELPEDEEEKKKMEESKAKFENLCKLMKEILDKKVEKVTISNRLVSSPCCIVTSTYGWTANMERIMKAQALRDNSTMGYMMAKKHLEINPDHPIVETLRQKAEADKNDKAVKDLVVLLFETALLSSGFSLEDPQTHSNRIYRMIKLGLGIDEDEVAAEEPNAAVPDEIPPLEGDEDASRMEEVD", "test": "Inhibition of HSP90-beta (unknown origin) expressed in Escherichia coli BL21 assessed as reduction in ATPase activity in presence of PEP, NADH and ATP by pyruvate kinase/lactic dehydrogenase based coupled enzyme assay"}, "[10]": {"tested_on": "CNE-2", "test": "Induction of apoptosis in human CNE-2 cells assessed as necrosis cells level at 500 nM incubated for 12 hrs by Annexin-V/FITC staining based FACS analysis (reference value: 1.45%)", "format": "cell-based", "settings": "cne-2, 12 h, 0.5 µM"}, "[11]": {"target": "T1, Heat shock protein HSP 90-alpha", "test": "Binding affinity to HSP90-alpha (unknown origin) expressed in Escherichia coli BL21 by SPR assay"}, "[12]": {"target": "T1, Heat shock protein HSP 90-alpha", "test": "Inhibition of HSP90-alpha (unknown origin) expressed in Escherichia coli BL21 assessed as reduction in ATPase activity in presence of PEP, NADH and ATP by pyruvate kinase/lactic dehydrogenase based coupled enzyme assay"}, "[13]": {"tested_on": "CNE-2", "test": "Induction of apoptosis in human CNE-2 cells assessed as Bcl-XL degradation at 70 nM incubated for 24 hrs in presence of HSP90-beta siRNA by immunoblot analysis", "format": "functional, cell-based"}, "[14]": {"tested_on": "CNE-2", "test": "Induction of apoptosis in human CNE-2 cells assessed as necrosis cells level at 200 nM incubated for 12 hrs by Annexin-V/FITC staining based FACS analysis (reference value: 1.45%)", "format": "cell-based", "settings": "cne-2, 12 h, 0.2 µM"}, "[15]": {"tested_on": "CNE-2", "test": "Induction of apoptosis in human CNE-2 cells assessed as late apoptosis cells level at 200 nM incubated for 12 hrs by Annexin-V/FITC staining based FACS analysis (reference value: 1.45%)", "format": "cell-based", "settings": "cne-2, 12 h, 0.2 µM"}, "[16]": {"tested_on": "CNE-2", "test": "Induction of apoptosis in human CNE-2 cells assessed as necrosis cells level at 70 nM incubated for 12 hrs by Annexin-V/FITC staining based FACS analysis (reference value: 1.49%)", "format": "cell-based", "settings": "cne-2, 12 h, 0.07 µM"}, "[17]": {"tested_on": "CNE-2", "test": "Antitumor activity against human CNE-2 cells xenografted in nu/nu mouse assessed as inhibition of tumor growth at 1 mg/kg, ip for 32 days", "format": "functional, organism-based", "settings": "time 32.0 day"}, "[18]": {"tested_on": "CNE-2", "test": "Induction of apoptosis in human CNE-2 cells assessed as late apoptosis cells level at 50 nM incubated for 12 hrs by Annexin-V/FITC staining based FACS analysis (reference value: 1.45%)", "format": "cell-based", "settings": "cne-2, 12 h, 0.05 µM"}, "[19]": {"tested_on": "CNE-2", "test": "Induction of apoptosis in human CNE-2 cells assessed as late apoptosis cells level at 100 nM incubated for 12 hrs by Annexin-V/FITC staining based FACS analysis (reference value: 1.45%)", "format": "cell-based", "settings": "cne-2, 12 h, 0.1 µM"}, "[20]": {"test": "Binding affinity to HSP90-alpha L107G mutant (unknown origin) expressed in Escherichia coli BL21 by SPR assay", "set-up": "species or system Homo sapiens", "procedure,_shortened": "(§2)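 SPR on a Biacore T200 at 25 °C with running buffer PBST (PBS pH 7.4, 0.005% Tween-20). Protein at 20 μg/mL in 10 mM sodium acetate pH 5.0 was immobilized on a CM5 chip, which was equilibrated overnight in PBST. Inhibitor serially diluted from 10 μM was injected at 30 μL/min with 120 s contact and 120 s dissociation.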"}, "[21]": {"tested_on": "CNE-2", "test": "Induction of apoptosis in human CNE-2 cells assessed as necrosis cells level at 100 nM incubated for 12 hrs by Annexin-V/FITC staining based FACS analysis (reference value: 1.45%)", "format": "cell-based", "settings": "cne-2, 12 h, 0.1 µM"}, "[22]": {"tested_on": "CNE-2", "test": "Induction of apoptosis in human CNE-2 cells assessed as late apoptosis cells level at 70 nM incubated for 12 hrs by Annexin-V/FITC staining based FACS analysis (reference value: 2.18%)", "format": "cell-based", "settings": "cne-2, 12 h, 0.07 µM"}, "[23]": {"tested_on": "CNE-2", "test": "Induction of apoptosis in human CNE-2 cells assessed as reduction in HER2 protein level at 500 nM incubated for 24 hrs by immunoblot analysis", "format": "functional, cell-based", "procedure,_shortened": "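CNE2 cells (RPMI 1640, 10% FBS, 37 °C, 5% CO₂) were incubated with inhibitor for 24 h, then lysed in RIPA buffer on ice for 30 min. Lysates were run on 8–12% SDS-PAGE and transferred to PVDF. Membranes were blocked with 5% milk and probed with primary antibodies overnight, then HRP secondaries. Detection was by chemiluminescence with actin as loading control.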"}, "[24]": {"tested_on": "HEK-293T", "test": "Cytotoxicity in HEK293T cells assessed as reduction in cell viability up to 20 uM incubated for 48 hrs by MTT assay", "format": "cell-based", "settings": "human"}, "[25]": {"test": "Binding affinity to HSP90-alpha T184G mutant (unknown origin) expressed in Escherichia coli BL21 by SPR assay", "set-up": "species or system Homo sapiens", "procedure,_shortened": "as §2"}},
  "note": "Active and inactive are the calls of the source. The rule behind the calls is not given here.",
  "data": [
    {"compound": "CC(C)(C)c1ccc(Cn2cc(-c3cc(O)c(O)c(O)c3)nn2)cc1", "values": [
      {"measurement": "inhibition", "setting": "[1]", "value": "inactive"},
      {"measurement": "Activity", "setting": "[2]", "value": 13.7, "unit": "%"},
      {"measurement": "Activity", "setting": "[3]", "value": 3.96, "unit": "%"},
      {"measurement": "viability at 0.02 µM", "setting": "[4]", "value": 93.6, "unit": "%"},
      {"measurement": "Activity", "setting": "[5]", "value": 0.64, "unit": "%"},
      {"measurement": "viability at 0.2 µM", "setting": "[6]", "value": 75.1, "unit": "%"},
      {"measurement": "viability at 0.05 µM", "setting": "[7]", "value": 77.2, "unit": "%"},
      {"measurement": "Activity", "setting": "[8]", "value": "Non-Toxic"},
      {"measurement": "IC50", "setting": "[9]", "value": 0.18, "unit": "µM"},
      {"measurement": "Activity", "setting": "[10]", "value": 0.96, "unit": "%"},
      {"measurement": "Kd", "setting": "[11]", "value": 0.063, "unit": "µM"},
      {"measurement": "IC50", "setting": "[12]", "value": 0.16, "unit": "µM"},
      {"measurement": "Activity", "setting": "[13]", "value": "inactive"},
      {"measurement": "Activity", "setting": "[14]", "value": 0.3, "unit": "%"},
      {"measurement": "Activity", "setting": "[15]", "value": 11.6, "unit": "%"},
      {"measurement": "Activity", "setting": "[16]", "value": 1.2, "unit": "%"},
      {"measurement": "TGI", "setting": "[17]", "value": "Active"},
      {"measurement": "Activity", "setting": "[18]", "value": 15.3, "unit": "%"},
      {"measurement": "Activity", "setting": "[19]", "value": 15.6, "unit": "%"},
      {"measurement": "Kd", "setting": "[20]", "value": 29.1, "unit": "µM"},
      {"measurement": "Activity", "setting": "[21]", "value": 0.57, "unit": "%"},
      {"measurement": "Activity", "setting": "[22]", "value": 9.56, "unit": "%"},
      {"measurement": "Activity", "setting": "[23]", "value": "Active"},
      {"measurement": "Activity", "setting": "[24]", "value": "Non-Toxic"},
      {"measurement": "Kd", "setting": "[25]", "value": 81.4, "unit": "µM"}
    ]}
  ]
}
